Screening data as filed in PubChem BioAssay.
Compounds with a hit are over-represented: about 1.8% of the library has one in this group of screens.
CRFR2-BP antag: blocks CRF-induced signaling of the CRF-BP/CRF-R2 complex; inhibition, % at 11.8 µM; HEK293 CRF-R2/CRF-BP, CRF-induced calcium fluorescence; 0.59% of 350,000 active; AID 588475;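 active means inhibition of the ligand-induced calcium signal above about 50% at the single tested concentration, limit read from the data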
UPR CHOP act: apoptotic UPR (CHOP) activation; CHO-CHOP luciferase reporter, luminescence; percent of tunicamycin response over DMSO baseline; activation, % at 10 µM; AID 449763; 0.34% of 330,000 active;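 active means at 10 µM dose, activation of 40% or more, normalized to positive control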;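 further: 100% = tunicamycin at 10 µg/mL and 0% = DMSO alone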
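Assay system: CHO-CHOP cells, stable luciferase reporter of PERK-eIF2a-CHOP signalling / Buffer or medium: F12 plus 10% serum / Compound dosing: one dose, 10 µM in 0.5% DMSO / Times: 6 h compound treatment, 37 °C / Technique: luciferase luminescence / Read-out: % reporter activation, DMSO baseline versus tunicamycin full activation / Benchmarks: tunicamycin and DMSO controls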
Jurkat NFkB inh: lowers PMA/ionomycin-induced NF-kB signal in Jurkat cells; 0.53% of 330,000 active; inhibition, % at 4 µM; PMA/ionomycin-induced NF-kB luciferase reporter, luminescence; in the data active means inhibition above about 50%
UPR XBP1 act: activators of adaptive arm of unfolded protein response (XBP1); CHO-XBP1 luciferase reporter, IRE1-XBP1 UPR activation, luminescence; percent of tunicamycin response, DMSO as zero; activation, % at 20 µM; 0.33% of 330,000 active; AID 463104;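 active means versus positive control, 20 µM dose yields 30% or more activation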;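 further: 100% = tunicamycin at 10 µg/mL and 0% = DMSO only wells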
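incubation = overnight seeding at 37 °C, 6 h compound treatment at 37 °C | assay system = CHO-XBP1 cells stably carrying IRE1-XBP1-driven luciferase reporter | input = 1000 cells per well | detection = luciferase luminescence | dosing = single point, 20 µM final compound, 1% DMSO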
697 NFkB inh: lowers PMA/ionomycin-induced NF-kB signal in 697 B cells. 697 B-cell NF-kB luciferase reporter, 16 h. 0.33% of 330,000 active. inhibition, % at 4 µM; in the data active means inhibition above about 35%
Jurkat NFkB conf: inhibitors of the PMA/ionomycin-induced NF-kB reporter in Jurkat cells, retest | 27% of 2,700 active | shares compounds with Jurkat NFkB inh | inhibition, % at 4 µM | Jurkat NF-kB luciferase, 16 h;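 active means inhibition reaching about 45% at 4 µM in either replicate, limit read from the data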;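 further: plate controls were PMA/ionomycin stimulated DMSO wells for no effect and unstimulated DMSO wells for full effect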
Numbers without * were called inactive; / = no result given.

SMILES	CRFR2-BP antag	UPR CHOP act	Jurkat NFkB inh	UPR XBP1 act	697 NFkB inh	Jurkat NFkB conf
COc1ccc(C(=O)NC(C)c2ccccc2)cc1Br (centres undefined)	-8.7	-1.8	2.1	-5.1	9.3	/
O=C(Nc1ccc(-c2nc3cc(Cl)ccc3c(=O)o2)cc1)c1ccco1	-9.3	0.7	7.9	-0.2	18.8	/
Cc1ccc(C)c(S(=O)(=O)N2CCN(C(=O)Cn3[nH]c(=O)c4ccccc4c3=O)CC2)c1	-9.4	2.4	-1.5	-0.2	-1.5	/
O=C(OCC(=O)N1CCCC1=O)c1cc2ccccc2o1	7.9	-0.5	-17.4	2.2	-21.5	/
C=CCCC(=O)Nc1nc(C)c(-c2csc(Nc3ccccc3OC)n2)s1	-1.3	0.6	53.0*	1.7	-36.5	16.1
CCCCNc1c(-c2ccc(OC)c(Sc3ccc(OC)cc3)c2)nc2cnccn12	-9.0	4.6	1.2	16.2	-14.2	/
O=C1CCCc2nc(N3CCc4ccccc43)ncc21	-16.3	-0.8	-178.7	3.3	-231.1	-120.1
CCN(CC)c1ccc2c(cc1=O)[C@@H](NC)CCc1cc(OC)c(OC)c(OC)c1-2	31.7	-2.1	60.0*	23.1	-3.2	3.0
O=C(Cc1ccc(-c2ccccc2)cc1)NCc1ccccc1	5.5	3.7	62.5*	9.5	-24.7	46.6
COc1ccc(-c2cc3ccc(OCC(C)=O)cc3oc2=O)cc1	7.1	0.7	-154.4	-6.7	-170.0	-104.9
CN(C)C(=O)c1ccc(N=Nc2c(O)c3ccccc3[nH]c2=O)cc1	7.4	/	/	/	/	/
C/C(=N\NC(=O)c1ccncc1)c1ccc(NC(=O)c2ccc(Cl)cc2)cc1	-26.7	2.9	-152.2	-7.2	-164.9	-91.6
Cc1ccc(-c2nn3c(C)nnc3c3ccccc23)cc1S(=O)(=O)NC(C)c1ccccc1 (centres undefined)	-10.4	5.0	-7.9	6.7	18.9	/
O=C(Nc1ccc(Oc2cccc(C(F)(F)F)c2)nc1)c1ccco1	6.4	2.0	0.5	-2.8	-31.1	/
Brc1ccc(-c2cn3ccccc3n2)s1	3.0	0.5	-166.3	-6.8	-245.4	-101.5
O=C1CC[C@@H](OCc2ccccc2)CCN1CC[C@H](Sc1ccccc1)c1ccccc1	5.0	0.7	11.4	-3.1	13.6	/
Cc1ccc(-c2cc(Cc3ccccc3)c(=O)[nH]n2)cc1	15.1	0.8	-7.8	-1.4	-9.0	/
Nc1ccc2c(c1)C(=O)C(=O)c1ccccc1-2	-3.9	-8.3	83.7*	-8.3	5.2	24.3
CC1(C)CC(N2CCN(c3ccccc3)CC2)=CC(=[N+]2CCCC2)C1	-2.5	-0.3	57.5*	-1.9	4.6	27.5
CCc1ccc(NC(=O)c2nc(S(=O)(=O)Cc3ccccc3)ncc2Cl)cc1	/	-10.6	37.9	-9.6	-128.6	/
Cc1cccc(-n2ncc3c(NC4CCCCC4)ncnc32)c1	-31.1	5.0	-155.5	6.8	-234.9	-147.7
COc1cc(-c2cc(-c3ccc(O)cc3)nc(N)c2C#N)ccc1O	31.2	1.8	-5.4	12.1	28.0	/
CCOCCCNC(=O)CN1C(=O)c2ccccc2Sc2ncccc21	2.9	3.6	3.8	-1.2	2.8	/
COc1ccccc1NC(=O)c1nc[nH]c1C(=O)Nc1ccccc1OC	10.7	1.0	51.1*	-2.3	-12.9	9.7
Cc1ccc(S(=O)(=O)Nc2ccccc2-c2ccccc2)cc1	-6.2	-1.3	58.9*	3.0	-49.7	50.4*
SMILES	CRFR2-BP antag	UPR CHOP act	Jurkat NFkB inh	UPR XBP1 act	697 NFkB inh	Jurkat NFkB conf
O=[N+]([O-])c1ccc(C2=NN(CCO)C(=Nc3ccc(OC(F)(F)F)cc3)SC2)cc1	-1.8	-0.2	74.6*	0.7	-0.3	11.4
COc1cccc(C(=O)Nc2ccc3[nH]ncc3c2)c1	-2.7	2.3	-69.8	-5.8	-45.3	/
COc1cccc(/C=N/Nc2nnc3c(n2)[nH]c2ccccc23)c1OC	9.7	1.6	-24.5	1.6	-25.8	/
COc1cccc(OCc2cc(C(=O)N(C)CCOc3ccc(C)cc3)no2)c1	9.4	2.1	-79.2	-5.6	-106.2	/
CC1CN(c2ncnc3c2cnn3-c2ccc(Cl)cc2)CC(C)O1 (centres undefined)	8.1	4.1	-187.3	-1.9	-196.5	-70.8
CCOC(=O)c1c(N)sc(C(=O)Nc2ccccc2F)c1C	13.4	2.1	-185.9	-1.1	-175.4	-146.4
Cc1c(OCC(=O)C(C)(C)C)ccc2c(-c3ccccc3)cc(=O)oc12	-3.4	-1.0	-10.9	-3.8	-6.4	/
O=C(Nc1ccc(Br)cn1)c1cccc2c1-c1ccccc1C2=O	-41.8	-0.3	61.3*	3.5	5.7	17.9
Cc1c(C(=O)Nc2cccc(Cl)c2)oc2ccc(S(=O)(=O)N3CCC4(CC3)OCCO4)cc12	-0.5	5.4	59.7*	0.5	-37.1	30.4
CCOC(=O)c1cc(C#N)c(SC)nc1-c1ccccc1	11.5	8.7	-13.4	-1.3	-14.2	/
CNC[C@H](CC1CCCCC1)NC[C@H](Cc1ccccc1)NCCC12CC3CC(CC(C3)C1)C2	-60.8	17.8	91.2*	-8.6	21.2	45.2
CC(=O)c1ccc(NC(=O)c2noc3c2CCCCC3)cc1	-17.4	4.8	-164.7	-1.3	-120.6	-96.4
COc1ccc(-c2nc(-c3ccc(Br)o3)no2)cc1	-3.8	-0.6	-203.1	-5.3	-242.5	-148.0
COc1cccc2cc(-c3csc(NC(=O)CCC(=O)NCCCN4CCC(C)CC4)n3)c(=O)oc12	-17.0	0.4	-157.9	-0.6	-237.4	-103.8
CCO[C@@H]1OC(C(=O)NCc2nc3ccccc3[nH]2)=C[C@H](C(C)(C)C)[C@H]1CCCO	3.9	-2.6	72.5*	16.8	-62.9	54.6*
CCOc1ccc(N(C)S(=O)(=O)c2ccc(-c3cc(C)no3)s2)cc1	5.8	1.0	57.7*	-1.3	-61.3	51.8*
CN(CCC#N)c1ccc(/C=C(\C#N)c2ccccn2)cc1	11.2	-3.0	-28.7	-4.2	-17.6	/
CN1/C(=C\C(=O)c2cccc([N+](=O)[O-])c2)Sc2ccccc21	-3.5	8.2	-174.8	5.6	-101.0	-0.6
Cc1cccc(NC(=O)CSCC(=O)Nc2cc(S(=O)(=O)N3CCOCC3)ccc2OC(C)C)c1	-0.8	-0.1	-5.0	-1.6	-4.5	/
CN(C)c1ccc(/C=N/NC(=O)c2ccccc2)cc1	16.3	-0.3	-30.5	-1.5	-77.9	/
C[C@@H]1CCCCO[C@H](CN(C)S(=O)(=O)c2cn(C)cn2)[C@@H](C)CN([C@H](C)CO)C(=O)c2cc(NC(=O)c3ccncc3)ccc2O1	2.5	/	/	/	/	/
CC(=O)c1ccc(N2CCN(S(=O)(=O)c3ccc4c(c3)CC(C)N4C(=O)C3CC3)CC2)cc1 (centres undefined)	1.9	9.6	57.7*	-3.0	-10.0	40.5
O/N=C/c1cccc[n+]1CCCCCC[n+]1ccccc1/C=N/O	4.5	-2.3	2.2	-3.1	-3.1	/
CC(Sc1nnc(Cc2ccccc2)o1)C(=O)NC1(C#N)CCCCC1 (centres undefined)	-6.3	-0.2	0.1	0.3	9.0	/
COc1ccccc1-c1nnc2n1N=C(c1ccc(O)c(O)c1)CS2	13.6	-1.6	81.3*	16.8	16.4	55.0*
COc1ccc2[nH]cc(C(=O)CN3CC(C)CC(C)C3)c2c1 (centres undefined)	-4.8	0.2	-12.7	0.1	4.6	/
